The text below walks through data of the RNAGym collection of RNA variant scans (doi:10.1126/science.aae0568).

This sample holds only a part of the variants without activity.

B1: tRNA (parent)
chain: GUUCCGUUGGCGUAAUGGUAACGCGUCUCCCUCCUAAGGAGAAGACUGCGGGUUCGAGUCCCGUACGGAACG

The variants in the data set derive from B1. Briefly: yeast fitness relative to wild type (ratio to wild type); higher = fitter; tRNA-Arg(CCU), competitive growth, 37 C, YPD. Summed up:
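The tRNA-Arg(CCU) gene variants were made by chemical synthesis with a 3% per-site mutation rate at 69 sites and inserted at the native genomic locus of Saccharomyces cerevisiae. After pooling, the strains were competed in YPD at 37°C for 24 hours in six parallel replicates. Gene amplicons from the start population and each end population were read by 100-nucleotide paired-end sequencing, and Darwinian fitness relative to wild type was taken from genotype frequency changes. Genotypes needed ≥ 100 starting reads, and estimates < 0.5 were set to 0.5.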
In the case of GUUCCGUUGGCGUCAUGGUAACGCGUCUCCUUCCUAAGGAGAAGACUGCGGGUUCGAGUCCCGUACGGUACG [A14C C31U A69U], the yeast fitness was no more than 0.5. On to GUUCCGUUGGCGUCAUGGUAACGUGUCUCCCUCCUAAGGAGAAGACUGCGCGUACGAGUCCCGUACGGAACG [A14C C24U G51C U54A], for which the yeast fitness is no more than 0.5. On to GUUCCGUUGGCGUCAUGGUAACGCGUCUCCCUCCUAAGGAGAAGACUGCGCGUUCGAGUCCCGUACGGAACG [A14C G51C], for which the yeast fitness was 0.53. Under GUUCCGUUGGCGUCAUAGUAACGCGUCUCCCUCCUAAGGAGAAGACUGCGGGUUCGAGUCCCGUACGGAACG [A14C G17A] stands 0.679; under GUUCCGUUGGCGUCAUGGUAACGAGUCUCCCUCCUAGGGAGAAGACUGCGGGUUCGAGUUCCGUACGGAACG [A14C C24A A37G C60U], no more than 0.5; under GUUCCGUUGGCGUCAUGGUAACGCGUCUCCCUCCUAAGGAGAAGACUGCGGGUUGGAGUCCCGUACGCAACG [A14C C55G G68C], no more than 0.5. GUUCCGUUGGCGUCAUGGUAACGCGUCUCCCUCAUAGGGAGAAGACUGCGGGUUCGAGUCCCGUACGGAUCG [A14C C34A A37G A70U]: the yeast fitness is no more than 0.5. Consider GUUCCGUUGGCGUCAUGGUAACGCGUCUCCCUCCUACGGAGAAGACUGCGAGUUCGAGACCCGUACGGAACG [A14C A37C G51A U59A], for which the yeast fitness came to 0.56. In the case of GUUCCGUUGGCGUCAUGGUAACGCGUUUCCCUCGUAAGGAGAAGACUGCGAGUUCGAGUCCCGUACUGAACG [A14C C27U C34G G51A G67U], the yeast fitness is no more than 0.5. As for GUUCCGUUGGCGUCAUGGUAACGCGUCUGCCUCCUAAGGAGAAGACUCCGGGUUCGAGUCCCGUACAGAACG [A14C C29G G48C G67A], the yeast fitness was no more than 0.5.

Regarding GUUCCGUUGGCGUCAUGGUAACGCGUCUUGAUCAUAAGGAGAAGACUGCGGCUUCGAGUCCCGUACGGAACG [A14C C29U C30G C31A C34A G52C], the yeast fitness was no more than 0.5. To GUUCCGUUGGCGUCAUGGUAAUGCGUCUCCCUCCUAAGGAGAAGACUGCGGGUUCGAGUCCCGUACGGAGCG [A14C C22U A70G] belongs no more than 0.5; to GUUCCGUUGGCGUCAUGGUAAGGCGUCUCCCUCCUAAGGAGAAGACUGCGGGUUCGAGUCCCGUACAGAACG [A14C C22G G67A], no more than 0.5.

In the case of GUUCCGUUGGCGUCAUGGUAACGCGUCUCCCUCCUAAGAAGAAGACUGCGGGUUCGAGUCCCGUACGGAACG [A14C G39A], the yeast fitness was found to be 0.754. With GUUCCGUUGGCGUCAUGGUAACGAGUCUCCCUCCUAAGGAGAAGACUGCGGGUUCGAGUCACGUACGGAACG [A14C C24A C61A], the yeast fitness is no more than 0.5. Take GUUCCGUUGGCGUCAUGGUAACGCGUCUCCCUCCUAAGGAGAAGACUGGGGGUUCGAGUCCCGUACGGAUCG [A14C C49G A70U]: the yeast fitness is no more than 0.5. Take GUUCCGUUGGCGUCAUGGUAAUGCGUCUCCCACUUAAGGAGAAGACUGCGGGUUCGAGUCCCGUAUGGAACG [A14C C22U U32A C34U C66U]: the yeast fitness was determined as 0.576. Consider GUUCCGUUGGCGUCAUGGUAACGCGUCUCCCUCCUAAGGAGAAGACUGCGGGUUAGAGUCCCGUUCGGAACG [A14C C55A A65U], for which the yeast fitness is no more than 0.5. To GUUCCGUUGGCGUCAUGGUAACGCGUCUCCCUCUUGAGCAGAAGACUGCGGGUUCGAGUCCCGUACGGAACG [A14C C34U A36G G39C] belongs 0.535; to GUUCCGUUGGCGUCAUGGUAACGCGUCUCCCUCCUAAGGAGAAGAGUGCGGGUUCGAGUGCCGUACGGAACG [A14C C46G C60G], no more than 0.5; to GUUCCGUUGGCGUCAUGGUAACGCGUCUCCCUCCUAAGGAGAAGACUGCGGGUUCGCGUCCUGUACGGAACG [A14C A57C C62U], no more than 0.5.

As to GUUCCGUUGGCGUCAUGGUAACGCGUCUCCCUCCUAAGGCGAAGACCGCGGGUUCGCGUCCCGUACGGAACG [A14C A40C U47C A57C], the yeast fitness is no more than 0.5. Turning to GUUCCGUUGGCGUCAUGGUAACGCGUCUACCUCCUAAGGAGAAGACUGCAGGUUCGAGUCCCGUACGCACCG [A14C C29A G50A G68C A70C], the yeast fitness is no more than 0.5. For the variant GUUCCGUUGGCGUCAUGGUAACGCGUCUCCCUCCUAAGGAGAAGACUGCGGGUUGGUGUCCUGUACGGAACG [A14C C55G A57U C62U], the yeast fitness is no more than 0.5. As to GUUCCGUUGGCGUCAUGGUAGCGCGUCUCCCUCCUAAGGAGAAGACUGCGGGAUCGAGUCCCGUACGGAACG [A14C A21G U53A], the yeast fitness was no more than 0.5. To GUUCCGUUGGCGUCAUGGUAACGUGUCUCCCUCCCAAGGAGAAGAGUGCGGAUUCGAGUCACGUACGGAACG [A14C C24U U35C C46G G52A C61A] belongs 0.535. Take GUUCCGUUGGCGUCACGGUAACGCGUCUCCCUCCUAAGGAGAAGACUGCGCGUUCGAAUCCCGUACGGAACG [A14C U16C G51C G58A]: the yeast fitness turned out to be 0.528. In the case of GUUCCGUUGGCGUCAUGGUAACGCGUCUCACUCCUGAGGAGAAGACUGCGGGUUCGAGUCCUAUACGGAUCG [A14C C30A A36G C62U G63A A70U], the yeast fitness was no more than 0.5. For GUUCCGUUGGCGUCAUGGUAACGGGUCUCCAUGCUAAGGAGAACACUGCGGGUUCGAGUCCCGUACGGAACG [A14C C24G C31A C33G G44C], the yeast fitness is 0.584. As to GUUCCGUUGGCGUCAUGGUAACGGGUCUCCCUCCUAAGAAGAAGACUGCGGGUUCGAGUCCCGUACGGAACG [A14C C24G G39A], the yeast fitness is no more than 0.5. As to GUUCCGUUGGCGUCACGGUAGCGCGUCUACCUCUUAAGGAGAAGACUGCGGGUUCGAGUCCCGUACGGUACG [A14C U16C A21G C29A C34U A69U], the yeast fitness was no more than 0.5. To GUUCCGUUGGCGUCAUGGUAACGCGUCUCCCUCCUAAGGAGAAGACUGCGGGUUCGAGUCCUGUACGGAACG [A14C C62U] belongs 0.853; to GUUCCGUUGGCGUCAUGGUAACGCGUCUCCCUCCUGAGGAAAAGACUCCGGGUUCGAGCCCCGUACGGACCG [A14C A36G G41A G48C U59C A70C], no more than 0.5; to GUUCCGUUGGCGUCAUGGUAACGCGUCUCCCUCCUAAGCAGAAGACUGCGGGUUCGAGUUCCGUACGGAACG [A14C G39C C60U], no more than 0.5. Under GUUCCGUUGGCGUCAUGGAAACGCGUCUCCCUCCUAAGGAGAAGACUGCGGGUUCGAGUCCCGUACGGAACG [A14C U19A] stands 0.602; under GUUCCGUUGGCGUCAUGGUAACGCGUCUCCCUCCUAAGGAGAAGACUGCGGGUUCGAGUCCCGUACGGCACG [A14C A69C], 0.654; under GUUCCGUUGGCGUCAUGGUAACGCGUCUCCCUCCUAAGGAGAAGACUGCGGGUUCGAGUCCCGUACAGAACG [A14C G67A], 0.695. Consider GUUCCGUUGGCGUCAUGGUAACGCGUCUCCCUCAUAAGGAGAAGACUGCGGGUUCGAGUCUCGAACGGGACG [A14C C34A C61U U64A A69G], for which the yeast fitness was no more than 0.5.
